Rows were chosen to be rich in hits. Some 1.5% of all compounds tested hit in one or more screens of this group.
S100A4 MyoIIA – S100A4-myosin IIA interaction inhibition; S100A4/TAMRA-MyoIIA peptide fluorescence polarization; AID 652163; hit rate 0.14% among 360,000; P26447; inhibition, % at 10.7 µM;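 active means mean inhibition of at least 70% across replicates, with every replicate also reaching that level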
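Assay system: human S100A4 monomer with TAMRA-labelled myosin IIA peptide / Buffer or medium: Calcium-containing HEPES buffer, pH 7.2 / Reagent: TAMRA-labelled myosin IIA heavy-chain peptide probe, 5 nM / Compound: one dose per compound / Timing: polarization read 5 min after assay mix addition, stable 5–60 min / Benchmarks: neutral control DMSO, positive control TFP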
dFosB activator – mouse delta FosB homodimer activation. P13346. purified delta FosB, TAMRA-CDK5 oligo fluorescence polarization; percent of positive-control signal above neutral wells. activation, % at 25 µM. hit rate 0.99% among 340,000. AID 493131;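 active means mean activation above about 17%, with every replicate also reaching it, limit read from the data, passing the limit was not always enough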
AF4-AF9 inh – blocks AF4 peptide binding to human AF9; AID 651704; inhibition, % at 10 µM; hit rate 0.47% among 350,000; AlphaScreen, biotin-AF4 peptide binding to FLAG-AF9;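 active means every replicate reaching a set inhibition limit, whatever the replicate mean, cut at about 25% in these data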;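 further: 0% = plate neutral control median and 100% = total signal loss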
Target sequence (P42568 whole entry, looked up): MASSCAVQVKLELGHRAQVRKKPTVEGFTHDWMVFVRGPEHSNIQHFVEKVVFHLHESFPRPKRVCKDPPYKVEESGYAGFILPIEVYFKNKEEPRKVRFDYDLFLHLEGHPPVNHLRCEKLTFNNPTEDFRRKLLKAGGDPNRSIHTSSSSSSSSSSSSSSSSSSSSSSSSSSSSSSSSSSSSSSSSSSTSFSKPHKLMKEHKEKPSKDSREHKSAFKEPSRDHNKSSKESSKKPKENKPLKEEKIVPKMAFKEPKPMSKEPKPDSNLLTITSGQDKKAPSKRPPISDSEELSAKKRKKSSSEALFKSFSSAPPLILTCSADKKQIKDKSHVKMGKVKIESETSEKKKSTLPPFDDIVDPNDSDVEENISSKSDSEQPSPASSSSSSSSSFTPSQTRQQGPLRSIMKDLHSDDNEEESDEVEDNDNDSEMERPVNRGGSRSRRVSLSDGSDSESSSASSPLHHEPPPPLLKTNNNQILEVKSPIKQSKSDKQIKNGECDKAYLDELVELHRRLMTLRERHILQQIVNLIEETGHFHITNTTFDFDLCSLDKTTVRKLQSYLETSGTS
RAD52 inh – RAD52 (human) annealing inhibition; P43351; recombinant RAD52 DNA annealing, FRET fluorescence; inhibition, % at 18.7 µM; hit rate 0.46% among 360,000; AID 651710;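 active means every replicate showing at least 50% inhibition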
RAD54 inh – inhibitors of human RAD54 branch migration; hit rate 0.14% among 360,000; AID 602329; Q92698; inhibition, % at 10.4 µM; RAD54 Holliday junction branch migration, FAM/BHQ fluorescence;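 active means mean normalized replicate activity at least 40 and at least half of replicates scoring 40 or more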;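 further: 0% = median of neutral control wells and 100% = median of positive control wells; inhibitors cause a drop in the FAM fluorescence signal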
* hit, by the source's call.

What do the screens show for `CC1=CC(=C(C#N)C#N)C=C(C)N1CCN1CCNCC1`?
S100A4 MyoIIA: 8; dFosB activator: 19*; AF4-AF9 inh: -6; RAD52 inh: -16

Results for COCCCNC(=O)c1cc2cc3cc(OC)ccc3nc2o1 ?
S100A4 MyoIIA: -10; dFosB activator: -29; AF4-AF9 inh: -3; RAD52 inh: -6; RAD54 inh: 9

How did Cc1noc(C)c1S(=O)(=O)Nc1ccc2c(c1)C(=O)N([C@H](C)CO)C[C@@H](C)[C@H](CN(C)C(=O)Nc1ccc(C(F)(F)F)cc1)O2 do in these assays?
S100A4 MyoIIA: -5; AF4-AF9 inh: -3; RAD52 inh: -6; RAD54 inh: 9

Results for Cc1ccc(Nc2c(-c3ccccn3)nc3cc(C)ccn23)cc1 ?
S100A4 MyoIIA: -11; dFosB activator: 21*; AF4-AF9 inh: 37*; RAD52 inh: 8; RAD54 inh: -2

What do the screens show for `COc1ccc2oc(C(=O)OCC(=O)Nc3ccc(OC)c(S(N)(=O)=O)c3)c(C)c2c1`?
S100A4 MyoIIA: -4; dFosB activator: -12; AF4-AF9 inh: -1; RAD52 inh: -10; RAD54 inh: -2

How did NCC[C@@H]1CC[C@@H](NC(=O)C2CCC2)[C@@H](CO)O1 do in these assays?
S100A4 MyoIIA: -3; AF4-AF9 inh: -1; RAD52 inh: -5; RAD54 inh: 8

Results for Cc1ccc(S(=O)(=O)N[C@H]2C=C[C@H](CC(=O)O)O[C@@H]2CO)cc1 ?
S100A4 MyoIIA: 122*; AF4-AF9 inh: 0; RAD52 inh: 7; RAD54 inh: -11

Results for COc1cc(CN2CC3(CN(C)C3)c3c([nH]c4cc(OC)ccc34)[C@@H]2CO)cc(OC)c1 ?
S100A4 MyoIIA: 6; AF4-AF9 inh: 18; RAD52 inh: 54*

Results for O=C(CCN1C(=O)/C(=C\c2ccccc2)SC1=S)NNC(=O)c1ccccc1O ?
S100A4 MyoIIA: 0; dFosB activator: 20*; AF4-AF9 inh: 0; RAD52 inh: 3; RAD54 inh: -2

How did COc1ccc2c3c([nH]c2c1)[C@H](CO)N(C(=O)NC(C)C)CC31CN(Cc2ccccc2)C1 do in these assays?
S100A4 MyoIIA: -33; AF4-AF9 inh: 26*; RAD52 inh: 11

How did O=C(C1CCC1)N1C[C@@H]2N[C@H](C1)C2c1ccc(-c2cccc(F)c2)cc1 (stereo partly specified) do in these assays?
S100A4 MyoIIA: -16; AF4-AF9 inh: 4; RAD52 inh: 10

What do the screens show for `Cc1nnn(-c2nonc2N)c1C(=O)N/N=C/c1ccccc1O`?
dFosB activator: 104*

What do the screens show for `c1ccc(CNCCCNCCCCNCCCNCc2ccccc2)cc1`?
S100A4 MyoIIA: -11; dFosB activator: 4; AF4-AF9 inh: 25*; RAD52 inh: -46

How did CN1C(C(=O)Nc2cccc(O)c2)=CC(c2cccs2)=NS1(=O)=O do in these assays?
S100A4 MyoIIA: -3; dFosB activator: -6; AF4-AF9 inh: 27*; RAD52 inh: 10; RAD54 inh: 17

What do the screens show for `COc1ccccc1NC1=C(NC(C)=O)C(=O)c2ccccc2C1=O`?
S100A4 MyoIIA: 6; dFosB activator: -10; AF4-AF9 inh: 9; RAD52 inh: -15

Results for O=C(Nc1ccc(-c2nc3cccnc3s2)cc1)c1ccco1 ?
S100A4 MyoIIA: 26; dFosB activator: -16; AF4-AF9 inh: -5; RAD52 inh: -109; RAD54 inh: 3

What do the screens show for `CC#C[C@]1(O)CC[C@H]2[C@@H]3CCC4=CC(=O)CCC4=C3[C@@H](c3ccc(N(C)C)cc3)C[C@@]21C`?
S100A4 MyoIIA: 9; dFosB activator: -3; AF4-AF9 inh: 33*; RAD52 inh: -8; RAD54 inh: 17

How did O=C(C[C@H]1C[C@@H]2c3cc(NC(=O)CC4CC4)ccc3O[C@@H]2[C@H](CO)O1)NCc1ccccc1 do in these assays?
S100A4 MyoIIA: 8; AF4-AF9 inh: -1; RAD52 inh: -10; RAD54 inh: -7

Results for O=C(CCN1CCCCC1)N[C@@H]1CC[C@@H](CCNS(=O)(=O)c2ccc(Cl)cc2)O[C@H]1CO ?
S100A4 MyoIIA: -3; AF4-AF9 inh: 1; RAD52 inh: 8; RAD54 inh: 0

How did CCN(CC)c1ccc(/C=N/N2CCN(c3ccccc3OC)CC2)cc1 do in these assays?
S100A4 MyoIIA: -6; dFosB activator: -4; AF4-AF9 inh: 30*; RAD52 inh: -90; RAD54 inh: -7

Results for CO[C@H]1CN(C)C(=O)c2ccc(NC(C)=O)cc2OC[C@@H](C)N(Cc2ccncc2)C[C@@H]1C ?
S100A4 MyoIIA: -7; AF4-AF9 inh: -2; RAD52 inh: -2; RAD54 inh: 0

How did Nc1cccc2nc3ccccc3cc12 do in these assays?
S100A4 MyoIIA: -12; dFosB activator: -7; AF4-AF9 inh: 0; RAD54 inh: 106*

Results for C[C@@H]1CCCCO[C@@H](CN(C)C(=O)Nc2ccc3c(c2)OCO3)[C@H](C)CN([C@@H](C)CO)C(=O)c2cc(NC(=O)CCC(F)(F)F)ccc2O1 ?
S100A4 MyoIIA: 6; AF4-AF9 inh: 2; RAD52 inh: -2; RAD54 inh: -1

Results for CCc1ccc(NC(=O)CSC2=C(C#N)C(c3ccc4c(c3)OCO4)CC(=O)N2)cc1 (stereo unspecified) ?
dFosB activator: -1; RAD54 inh: 6

How did Cc1ccc(-n2c(COc3c(C)cccc3C)nnc2SCC(=O)Nc2nccs2)cc1 do in these assays?
dFosB activator: 21*; RAD54 inh: 6

How did Cc1ccc(S(=O)(=O)N2CCOCC2)cc1NC(=O)COc1ncnc2ccccc12 do in these assays?
dFosB activator: -4

Results for CO[C@H]1CN(C)C(=O)c2cc(NC(=O)C3CC3)ccc2OC[C@@H](C)N(C(=O)c2ccncc2)C[C@@H]1C ?
S100A4 MyoIIA: -2; AF4-AF9 inh: 6; RAD52 inh: -4; RAD54 inh: -3

What do the screens show for `CCOC(=O)C1CCN(C2=C(NS(=O)(=O)c3ccc(Br)cc3)C(=O)c3ccccc3C2=O)CC1`?
S100A4 MyoIIA: 0; dFosB activator: -8; AF4-AF9 inh: 39*; RAD52 inh: -6; RAD54 inh: -4
